From PubChem
Rows were chosen to be rich in hits. Some 3.8% of all compounds tested hit in one or more screens of this group.
Yeast growth inh – chemicals that inhibit yeast BB579 growth in restrictive medium (lifespan-shortening candidates) | inhibition, % at 10 µM | AID 804 | 140,000 tested, 0.51% active | S. cerevisiae BB579 growth, OD615, 48 h;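 active = inhibition above a set limit, 3 SD over the mean compound inhibition, cut at about 44% in these data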
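controls = amphotericin B 10 µg/mL, positive | assay system = DeaD yeast strain BB579 | schedule = 48 h compound exposure at 30 °C after 4 h preincubation | detection = OD615 turbidity measurement | medium = restrictive CSMM-D medium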
RAM inhibit – yeast RAM network inhibition | S. cerevisiae dse1pr::URA3 reporter, 5-FOA growth OD615, 2 d; analog-sensitive cbk1-as2 kinase mutant strain | AID 868 | 190,000 tested, 1.8% active | inhibition, % at 50 µM;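 active = inhibition above a set limit, 3 SD over mean compound inhibition, cut at about 8.4% in these data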;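 note: inhibition rescues growth on 5-FOA so higher OD means more RAM inhibition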
Measles CPE – protection of cells from measles virus | Measles virus-infected cells, CPE protection, absorbance | protection (pct of control), % at 4 µM | 140,000 tested, 1.5% active; in the data active = protection mostly above about 24%, no sharp cut-off; inactive = mostly below about 26%
sdo1 growth – compounds rescuing growth of sdo1-depleted yeast, bone marrow failure model. 140,000 tested, 0.21% active. AID 817. S. cerevisiae sdo1-depleted JHY4D growth rescue, OD600 30 h; hits give high values; pdr5 snq2 efflux-pump mutant strain. z-score at 10 µM;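 active = z-score above 3 at both the 24 hr and the 30 hr optical density reads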
Yeast lifespan up – extends the lifespan of yeast; S. cerevisiae growth with nicotinamide, OD615; deaD strain in restrictive glucose medium; inhibition of the nicotinamide effect, % at 10 µM; 130,000 tested, 0.68% active;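 active = inhibition above a set limit, placed 3 SD over the median of all compounds, cut at about 26% in these data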
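Material: Modified budding yeast, DeaD strain | Medium: Restrictive glucose medium | Probe or stimulus: 1.5 mM nicotinamide | Dosing: Single dose 10 µM compound, 0.25% DMSO | Times: 48 h at 30 °C | Technique: OD615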
Large screens that a line does not name were inactive.

Cc1cc(N)n(-c2ccc(S(N)(=O)=O)cc2[N+](=O)[O-])n1	none (no result: Yeast growth inh, Measles CPE, sdo1 growth, Yeast lifespan up)
Cc1ccc(Nc2nc3ccccc3n3nnnc23)cc1	none (no result: Yeast growth inh, Measles CPE, sdo1 growth, Yeast lifespan up)
O=C(Cc1cccs1)N/N=C/C(Br)=C/c1ccccc1	Measles CPE 48
O=c1c2cnn(-c3ccccc3)c2nc(-c2ccco2)n1-c1ccccc1	Measles CPE 34.7
C/C(CC1(O)C(=O)N(C)c2ccccc21)=N\O (centres undefined)	none
c1coc(-c2nc3ccccc3nc2-c2ccco2)c1	Measles CPE 40.6
CCNC(=O)CSc1nnc(-c2cc(-c3ccc(Cl)cc3)nc3ccccc23)o1	none
O=C(Nc1cccc(O)c1)c1ccccc1[N+](=O)[O-]	none (no result: Yeast growth inh, Measles CPE, sdo1 growth, Yeast lifespan up)
Cc1nn(C)c(Cl)c1C(N)=O	none (no result: Yeast growth inh, Measles CPE, sdo1 growth, Yeast lifespan up)
Cc1cc(C)c2cc(C#N)c(N3CCCC3)nc2c1	Measles CPE 37.8
O=C(c1c(O)c2ccccc2oc1=O)C1CCCCC1	Yeast lifespan up 29
CN(C)/C=N/C1=C(C#N)C(c2cccs2)c2ccc3ccccc3c2O1 (centres undefined)	none (no result: Yeast growth inh, Measles CPE, sdo1 growth, Yeast lifespan up)
CCn1c2ccccc2c2nc3cc(OC)c(OC)cc3nc21	RAM inhibit 9.3
CCOC(=O)c1cc(NC(=O)c2ccccc2)c(=O)oc1-c1ccccc1	RAM inhibit 9.5
Cc1ccc2nc(C(=O)O)c(C(=O)O)nc2c1	none
Cc1ccccc1OCCOc1ccccc1C=C(C#N)C#N	none
C(=N\n1c2ccccc2c2ccccc21)/c1ccccc1	none
O=C1COc2ccc(C(=O)c3ccccc3C(=O)NCc3ccccc3)cc2N1	Measles CPE 22.0
CCc1ccccc1NC(=O)c1cc(=O)c2ccccc2o1	none (no result: Yeast growth inh, Measles CPE, sdo1 growth, Yeast lifespan up)
CC(C)N(C(=O)CSc1nnc(Cn2nnc3ccccc32)n1C)C(C)C	none
O=C1CC(N2CCN(c3ccccc3)CC2)C(=O)N1CCc1ccccc1 (centres undefined)	Measles CPE 39.6
CCCOc1ccc(-c2c(C(=O)N/N=C/c3ccc(OC)cc3)nnn2-c2nonc2N)cc1	none
CC(C)(C)c1nc(SCC(=O)c2ccccc2)c2ccccc2n1	RAM inhibit 9.4 (no result: Yeast growth inh, Measles CPE, sdo1 growth, Yeast lifespan up)
CC(C)Cn1c(-c2ccc(Cl)cc2)cnc1SCC(=O)N1CCOCC1	Measles CPE 95
CC1(C)CC2CC(C)(CN2Cc2c(O)ccc3ccccc23)C1 (centres undefined)	none (no result: Yeast growth inh, Measles CPE, sdo1 growth, Yeast lifespan up)
CC1CC(C)CN(c2ncc3c(n2)CC(c2ccccc2)CC3=O)C1 (centres undefined)	Measles CPE 42
O=C(Nc1nccs1)c1c(O)c2cccc3c2n(c1=O)CCC3	Yeast lifespan up 29.8
O=C(Cc1cccs1)Nc1cc(SCCO)cc([N+](=O)[O-])c1	Measles CPE 102
CCOC(=O)c1[nH]c(C)c(C(=O)OCCOc2cccc(C)c2)c1C	none
O=S(=O)(/N=C(\Sc1ccc(Cl)cc1)c1ccccc1)c1ccccc1	Yeast growth inh 88
Cc1cccc(NC(=O)N2CCC(NC(=O)c3ccco3)CC2)c1	none (no result: Yeast growth inh, Measles CPE, sdo1 growth, Yeast lifespan up)
CCCCn1c(=O)c2c(O)cc(=O)oc2c2ccccc21	Yeast lifespan up 43.0
O=C(NCc1ccco1)C(=O)NCC1OCCN1S(=O)(=O)c1ccc(F)cc1 (centres undefined)	Measles CPE 49.5
CCCCC(=O)Nc1ccc2oc(-c3ccncc3)nc2c1	none
COc1cc(/C=C(\C#N)C(=O)N2CCOCC2)ccc1OCc1ccccc1	none (no result: Yeast growth inh, Measles CPE, sdo1 growth, Yeast lifespan up)
Cc1cc2c(c(=O)o1)C(C13C=CC(CC1)C3)C(C#N)=C(N)O2 (centres undefined)	Measles CPE 31
O=C(Nc1ccc2c(c1)OCO2)c1ccc2c(c1)OCO2	none
CC(C)(C)c1cc(CN2CCN(CCO)CC2)cc(C(C)(C)C)c1O	Yeast lifespan up 32
COCCn1c(SCC(=O)N2CCc3ccccc3C2)nc2ccccc2c1=O	Measles CPE 32.4
CC(=O)N(C(C)=O)c1c(C#N)c(C)n(-c2ccccc2)c1C(=O)c1ccccc1	Yeast lifespan up 32.0
Cc1cccc(C)c1NC(=O)CCN1C(=O)C2C3CCC(C3)C2C1=O (centres undefined)	Measles CPE 21.0
CC1CC(C)CN(S(=O)(=O)c2ccccc2[N+](=O)[O-])C1 (centres undefined)	none
O=C(Nc1nnc(-c2ccc(F)cc2)o1)c1cc(Cl)sc1Cl	Yeast growth inh 66.1
CC(=O)c1ccc(N(C(=O)c2csnn2)C(C(=O)NC(C)(C)C)c2cccs2)cc1 (centres undefined)	none (no result: Yeast growth inh, Measles CPE, sdo1 growth, Yeast lifespan up)
N#Cc1c(NC(=O)CSc2nnc(-c3ccccc3)o2)sc2c1CCCC2	none
COCCN(C(=O)c1csnn1)C(C(=O)NC(C)(C)C)c1cccc(OC)c1 (centres undefined)	none
O=C(CN(Cc1ccc(F)cc1)C(=O)c1ccco1)NCc1ccc(F)cc1	none
O=c1oc(Nc2cccc(Cl)c2)nc2ccccc12	none (no result: Yeast growth inh, Measles CPE, sdo1 growth, Yeast lifespan up)
Cc1cc(Oc2ccc(C)c(Cl)c2)nc(SCC(=O)c2ccccc2)n1	RAM inhibit 9.1
CC1(C)NC(=O)N(CCCOc2ccc(Br)cc2Cl)C1=O	Measles CPE 56.8
C=CCn1c(N2CCN(c3ccc(OC)cc3)CC2)nc2c1c(=O)[nH]c(=O)n2C	none (no result: Yeast growth inh, Measles CPE, sdo1 growth, Yeast lifespan up)
OCCNC(=S)NCCc1ccccc1	none
COc1ccc(C(=O)Nn2c(SCC(=O)c3ccc(Cl)cc3)nc3ccccc3c2=O)cc1	Measles CPE 83.6
CCc1c(C)sc(NC(=S)N2CC(C)OC(C)C2)c1C(=O)OC (centres undefined)	RAM inhibit 11 (no result: Yeast growth inh, Measles CPE, sdo1 growth, Yeast lifespan up)
COC1(OC)N=C(NC(=O)Nc2ccccc2)C2(C#N)C(c3ccccc3)C12C#N (centres undefined)	none
COc1cc(OC)nc(Oc2ccccc2C(=O)Oc2ccc(C)cc2)n1	RAM inhibit 9.5
CCc1ccc(/C=C2\Oc3cc(OS(C)(=O)=O)ccc3C2=O)cc1	RAM inhibit 8.5
O=C(/C=C/c1ccccc1)C1C(=O)c2ccccc2C1=O	Yeast lifespan up 42.7
CCOC(=O)c1ccc(NC(=O)CSc2nnc(-c3cccs3)n2CC)cc1	none
S=C(NCc1ccco1)Nc1cc(-c2ccccc2)[nH]n1	none (no result: Yeast growth inh, Measles CPE, sdo1 growth, Yeast lifespan up)
COC(=O)c1cn(CCOc2ccc(C)cc2)c2ccccc12	none
O=C(Nc1ccc2c(c1)OCO2)C1CCCN1C(=O)NCc1ccccc1 (centres undefined)	Yeast lifespan up 57.0
O=[N+]([O-])c1ccc(-c2cn(-c3ccccc3)c(=S)[nH]2)cc1	RAM inhibit 10.5
CCOC(=O)c1cnc(-n2nc(C)cc2C)nc1NC	none
CC1(C)C2CCC1(C)C(NC(=O)CCN1CCCCC1)C2 (centres undefined)	none
O=C(NC(=S)Nc1nc2c(s1)CSc1ccccc1-2)c1ccccc1	Yeast lifespan up 65.9
O=C(c1cnn2c(C(F)F)cc(C3CC3)nc12)N1CCCC1	Yeast lifespan up 107.4
Cc1cc(N2C(=O)C3CCC(c4ccccc4)CC3C2=O)no1 (centres undefined)	none (no result: Yeast growth inh, Measles CPE, sdo1 growth, Yeast lifespan up)
O=C(Cc1ccc(F)cc1)Oc1ccc(C(=S)N2CCCC2)cc1	none
Clc1ccccc1CSc1cc2c(nn1)-c1ccccc1CC2	RAM inhibit 10.2
NC(=O)C1(N2CCCCC2)CCN(C(=S)Nc2ccccc2)CC1	none
